According to article PMC3103858 (Chemistry & biology, 2011):

Tests used:
U2OS cells = assay: BRDU incorporation cell cycle assay; assay type: cell-based, human
Procedure, shortened: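 U2OS cells in DMEM with 10% FBS were seeded at 1×10^5/ml. After 12 h, they got test compound (50 μM) with or without doxorubicin (5 μM); DMSO and untreated cells were controls. BrdU was added for the 24 h treatment. Cells were fixed, probed with anti-BrdU antibody, then peroxidase. Colour was developed with TMB, stopped, and read as OD at 450 nm.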

[1] = system: primary neonatal rat cardiomyocytes; assay: TUNEL apoptosis assay in cardiomyocytes; assay type: cell-based
Procedure, shortened: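 Ventricular myocytes came from 1–2-day-old Sprague-Dawley rats: trypsin overnight at 4°C, collagenase 45 min at 37°C, two preplating rounds. Cells were grown in DMEM/F12 with 10% horse serum and 5% FCS, switched after 48 h to DMEM/F12 with 1% ITS and 0.1% BSA. Doxorubicin was given 24 h ± test compound. Cells on coverslips were fixed in 4% PFA/PBS, permeabilised with 0.5% Tween 20 for 10 min, and TUNEL-labelled with FITC-nucleotide. Triplicates on three days.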

p53 target genes = assay: RT-PCR array analysis of p53 target genes in U2OS cells; assay type: cell-based, human
p53 binding to CBP = p53 binding to CBP (Homo sapiens, UniProt Q92793); assay: HA-CBP and Flag-p53 pull-down assay in HEK 293T cells; assay type: cell-based; conditions: HA-CBP and Flag-p53 over-expressed in 293T cells, doxorubicin treatment
Chain of p53 binding to CBP (Q92793 whole entry): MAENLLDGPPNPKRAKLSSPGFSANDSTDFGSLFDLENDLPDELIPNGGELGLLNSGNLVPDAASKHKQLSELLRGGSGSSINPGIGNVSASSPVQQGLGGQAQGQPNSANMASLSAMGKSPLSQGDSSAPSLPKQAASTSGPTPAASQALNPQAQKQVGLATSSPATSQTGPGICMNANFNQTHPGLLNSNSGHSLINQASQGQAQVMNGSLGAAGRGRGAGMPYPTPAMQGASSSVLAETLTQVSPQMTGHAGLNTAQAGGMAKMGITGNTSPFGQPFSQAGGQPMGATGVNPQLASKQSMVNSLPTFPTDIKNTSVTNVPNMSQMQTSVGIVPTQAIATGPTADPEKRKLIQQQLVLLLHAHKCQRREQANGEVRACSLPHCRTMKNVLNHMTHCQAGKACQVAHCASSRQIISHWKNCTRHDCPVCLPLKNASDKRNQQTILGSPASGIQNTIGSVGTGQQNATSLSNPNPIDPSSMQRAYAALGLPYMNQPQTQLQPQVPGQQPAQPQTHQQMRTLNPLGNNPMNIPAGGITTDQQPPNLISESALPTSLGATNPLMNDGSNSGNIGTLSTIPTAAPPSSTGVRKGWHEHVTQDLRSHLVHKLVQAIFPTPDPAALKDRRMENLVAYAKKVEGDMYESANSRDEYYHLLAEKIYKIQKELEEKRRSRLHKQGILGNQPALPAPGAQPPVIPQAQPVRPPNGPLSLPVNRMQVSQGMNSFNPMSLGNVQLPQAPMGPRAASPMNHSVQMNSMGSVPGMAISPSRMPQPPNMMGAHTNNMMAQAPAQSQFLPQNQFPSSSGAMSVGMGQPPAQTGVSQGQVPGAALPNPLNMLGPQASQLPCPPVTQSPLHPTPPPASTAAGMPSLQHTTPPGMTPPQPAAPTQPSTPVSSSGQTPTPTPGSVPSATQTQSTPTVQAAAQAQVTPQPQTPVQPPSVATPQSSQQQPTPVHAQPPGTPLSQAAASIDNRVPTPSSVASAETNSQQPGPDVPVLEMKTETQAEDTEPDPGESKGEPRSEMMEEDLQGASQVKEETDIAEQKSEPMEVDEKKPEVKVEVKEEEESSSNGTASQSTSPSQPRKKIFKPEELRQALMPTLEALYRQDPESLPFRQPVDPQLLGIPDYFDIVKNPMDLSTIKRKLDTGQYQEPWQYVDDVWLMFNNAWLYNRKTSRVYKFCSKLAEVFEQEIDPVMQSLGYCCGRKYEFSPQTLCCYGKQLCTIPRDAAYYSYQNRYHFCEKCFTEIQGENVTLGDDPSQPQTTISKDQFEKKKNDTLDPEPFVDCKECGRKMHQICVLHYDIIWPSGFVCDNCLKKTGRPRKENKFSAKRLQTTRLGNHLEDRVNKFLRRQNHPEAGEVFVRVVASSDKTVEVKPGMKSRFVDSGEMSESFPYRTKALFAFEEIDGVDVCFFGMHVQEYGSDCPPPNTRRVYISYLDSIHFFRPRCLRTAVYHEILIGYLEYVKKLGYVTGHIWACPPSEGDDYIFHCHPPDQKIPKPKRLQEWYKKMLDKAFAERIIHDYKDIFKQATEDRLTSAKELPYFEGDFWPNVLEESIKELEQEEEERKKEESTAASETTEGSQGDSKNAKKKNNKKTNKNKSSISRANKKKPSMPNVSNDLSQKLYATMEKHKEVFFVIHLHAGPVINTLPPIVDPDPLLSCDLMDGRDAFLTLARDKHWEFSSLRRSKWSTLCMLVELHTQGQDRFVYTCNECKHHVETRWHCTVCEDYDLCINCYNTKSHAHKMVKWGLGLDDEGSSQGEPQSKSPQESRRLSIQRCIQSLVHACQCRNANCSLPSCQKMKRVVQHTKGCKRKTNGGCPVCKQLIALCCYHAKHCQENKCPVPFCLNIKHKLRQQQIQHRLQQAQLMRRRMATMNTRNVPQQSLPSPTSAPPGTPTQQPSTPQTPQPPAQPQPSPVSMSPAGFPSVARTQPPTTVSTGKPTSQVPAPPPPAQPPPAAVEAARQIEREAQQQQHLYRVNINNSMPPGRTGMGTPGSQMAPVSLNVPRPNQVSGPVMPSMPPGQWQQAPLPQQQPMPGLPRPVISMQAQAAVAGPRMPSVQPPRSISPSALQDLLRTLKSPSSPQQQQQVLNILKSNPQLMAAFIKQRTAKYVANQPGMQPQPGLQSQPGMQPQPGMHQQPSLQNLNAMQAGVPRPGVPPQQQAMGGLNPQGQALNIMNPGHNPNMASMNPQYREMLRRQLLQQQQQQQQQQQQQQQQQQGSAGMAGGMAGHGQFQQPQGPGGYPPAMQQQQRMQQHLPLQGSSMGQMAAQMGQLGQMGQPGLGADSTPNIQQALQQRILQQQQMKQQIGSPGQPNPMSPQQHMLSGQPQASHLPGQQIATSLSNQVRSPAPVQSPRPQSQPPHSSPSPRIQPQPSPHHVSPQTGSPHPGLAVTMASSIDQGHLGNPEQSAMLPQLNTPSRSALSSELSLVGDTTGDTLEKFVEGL
Procedure, shortened: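 HEK 293T cells were co-transfected with HA-CBP and Flag-p53 (Fugene 6), then treated with test compound at several concentrations, with or without doxorubicin. CBP was immunoprecipitated on HA-agarose beads. Co-precipitated p53 was detected by western blot with anti-Flag antibody.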

[2] = system: p53-dependent p21 luciferase activity; assay: p21 luciferase assay of doxorubicin-induced p53 activation in U2OS cells; assay type: cell-based, human
p53 [3] = assay: western blot analysis of doxorubicin-treated U2OS cells; assay type: cell-based, human
Procedure, shortened: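 U2OS cells were grown in DMEM with 10% FBS and antibiotics, then exposed 24 h to doxorubicin ± test compound (50 or 100 μM). Lysates were sonicated and cleared at 14,000 rpm for 30 min at 4°C. 30–50 μg protein was run on SDS-PAGE and moved to nitrocellulose, blocked in 5% milk/PBS, probed with primary then HRP secondary (60 min, RT), and developed by ECL.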

CBP/p300 = assay type: biochemical; conditions: histone H3 peptide substrate; data not shown
p53 [4] = assay: immunoblot of doxorubicin-treated cardiomyocytes; assay type: cell-based; conditions: primary neonatal rat cardiomyocytes
Procedure, shortened: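 Neonatal rat ventricular myocytes (1–2-day-old Sprague-Dawley pups) were isolated by trypsin then collagenase digestion and enriched by two preplating rounds. They were cultured in DMEM/F12 with 10% horse serum and 5% FCS, then after 48 h in DMEM/F12 with 1% ITS and 0.1% BSA. Cells were exposed to doxorubicin with or without test compound and immunoblotted for activated p53 and H2AX Ser139 phosphorylation.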

[5] = U2OS cells, 50 or 100 μM, 24 hours
[6] = nuclear extracts from U2OS cells

| inhibition of p53 binding to CBP (p53 binding to CBP) | IC50 ([2]; Homo sapiens, U2OS, read-out: IC50 inhibition of p53-induced p21 activation) [µM] | direct inhibition of lysine acetyltransferase activity (CBP/p300) | SMILES | decrease of BRDU incorporation (U2OS cells; doxorubicin treatment of U2OS cells) [%] | toxicity of its own [1] | inhibition of doxorubicin-induced apoptosis ([1]; doxorubicin 24 hours) | prevention of doxorubicin-induced cell cycle arrest (BRDU incorporation) (U2OS cells; 50 μM compound, doxorubicin 5 μM, U2OS cells, 24 hours) | toxicity to the cells (U2OS cells; U2OS cells, 50 μM) | doxorubicin-induced expression of p53 target genes (CCNE2, CCNG2, CDC2, CDC25A, CDKN1A, CDKN2A, GADD45A, E2F1, E2F3, PCNA, SESN1, SESN2) (p53 target genes) | suppression of p21 expression ([2]; U2OS cells, doxorubicin, 50 μM) | expression of p53 target genes p21, PUMA and 14-3-3s induced by doxorubicin (p53 [3]; [5]) | levels of p53 protein, p53S15p and p53K382ac induced by doxorubicin (p53 [3]; [5]) | level or functional phosphorylation state of ATM and CHK1 (p53 [3]; U2OS cells, doxorubicin) | H3 acetylation at Lys9 (p53 [3]; [6]) | histone H3 phosphorylation at Ser10 (p53 [3]; [6]) | doxorubicin induced p53 activation (p53 [4]) | H2AX phosphorylation at Ser139 (p53 [4]; doxorubicin) |
| --- | --- | --- | --- | --- | --- | --- | --- | --- | --- | --- | --- | --- | --- | --- | --- | --- | --- |
|  |  |  | COc1cccc2c1C(=O)c1c(O)c3c(c(O)c1C2=O)C[C@@](O)(C(=O)CO)C[C@@H]3O[C@H]1C[C@H](N)[C@H](O)[C@H](C)O1 [doxorubicin, reference compound] | 45 |  |  |  |  |  |  |  |  |  |  |  |  |  |
| inhibiting in a dose-dependent manner | 5 | ruled out | Cc1cc(N=Nc2cc(S(=O)(=O)O)c(C)cc2C)c(N)cc1O [Ischemin / MS120, 5-(2-amino-4-hydroxy-5-methyl-phenylazo)-2,4-dimethyl-benzenesulfonic acid] |  | no toxicity of its own | effectively inhibit | almost completely prevented | not toxic | differentially reduce | nearly completely suppresses | significantly decreased | marked reduction | did not affect | decrease | increase | able to inhibit | did not alter |
